Assay outcomes (PubChem BioAssay)
Most compounds without a hit are left out; they make up all but 4.1% or so of the library.
RGS4 block: human RGS4 inhibition; B-score at 10 µM; 0.45% of 310,000 active; HEK293 M3R/RGS4 inducible, Fluo-4 calcium flux; active compounds read high; triggered by carbachol at its EC20;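 active = B-score, a plate-corrected calcium signal, over three deviations above library mean, with baseline fluorescence within five deviations of library mean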;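 note: RGS4 expression induced by doxycycline in cells with stable M3 receptor; B-score is computed from the integrated fluorescence ratio over baseline after carbachol; higher B-score means a larger calcium signal and so more RGS4 inhibition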
Target sequence (P49798 whole entry, looked up): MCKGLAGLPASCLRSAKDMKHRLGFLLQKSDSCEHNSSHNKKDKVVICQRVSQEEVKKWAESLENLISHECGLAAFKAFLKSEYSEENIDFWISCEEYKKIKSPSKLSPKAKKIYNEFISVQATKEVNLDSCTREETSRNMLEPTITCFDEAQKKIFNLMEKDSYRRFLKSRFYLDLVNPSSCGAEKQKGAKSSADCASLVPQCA
RGS4 act: RGS4 potentiation or activation; HEK293 M3R/inducible RGS4, carbachol calcium flux Fluo4; active compounds read low; 0.92% of 310,000 active; B-score at 10 µM;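 active = B-score of the integrated calcium signal more than 4 SD below the library mean, with starting fluorescence not abnormally high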;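 note: negative B-score means reduced calcium response which marks RGS4 activation or potentiation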
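Reagent: ECmax carbachol challenge; Test system: M3R-expressing HEK293 line, RGS4 induced by doxycycline; Schedule: overnight RGS4 induction, 30 min dye load 37 °C, 20 min compound RT; Detection: calcium dye Fluo4 fluorescence; Read-out: Agonist-evoked peak-minus-minimum fluorescence over baseline, integrated ratio, B score.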
MrgX1 PAM: allosterically activates human MrgX1 receptor signaling. MrgX1-HEK293, Fluo-4 calcium flux, FDSS; active compounds read high. 0.63% of 310,000 active. Q96LB2. B-score at 10 µM. AID 588675;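 active = plate-corrected calcium response at least 3 library SD above typical, normal starting fluorescence, not activating the receptor alone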;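 note: compound read alongside a low EC10 to EC30 dose of BAM8-22 agonist; peak minus trough fluorescence over baseline measured at the second addition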
MrgX1 antag: human MrgX1 receptor antagonism, primary screen; MRGX1-HEK293 calcium flux, Fluo-4, BAM8-22 antagonism; active compounds read low; AID 588676; 1.3% of 310,000 active; B-score at 10 µM; Q96LB2;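 active = calcium-response B-score plate-corrected more than 3 library SD below zero, starting fluorescence within 5 deviations, no agonist response on first addition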;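 note: peak minus trough fluorescence over baseline after final BAM8-22 challenge near maximal dose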
Kir21 inh: inhibitors of mouse Kir2.1 inward-rectifier potassium channel; P35561; HEK293-Kir2.1, FluxOR thallium flux fluorescence; active compounds read low; B-score at 10 µM; 0.85% of 310,000 active;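 active = fluorescence ratio B-score at or below minus 3 SD of library scores, with starting-brightness B-score within 2 SD, cut at about -4.2 in these data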;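 note: channel flux triggered by added potassium and thallium sulfate stimulus; B-score of peak minus minimum fluorescence over baseline after thallium stimulus; more negative B-score means stronger Kir2.1 block with less thallium influx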
Target sequence (P35561 whole entry, looked up): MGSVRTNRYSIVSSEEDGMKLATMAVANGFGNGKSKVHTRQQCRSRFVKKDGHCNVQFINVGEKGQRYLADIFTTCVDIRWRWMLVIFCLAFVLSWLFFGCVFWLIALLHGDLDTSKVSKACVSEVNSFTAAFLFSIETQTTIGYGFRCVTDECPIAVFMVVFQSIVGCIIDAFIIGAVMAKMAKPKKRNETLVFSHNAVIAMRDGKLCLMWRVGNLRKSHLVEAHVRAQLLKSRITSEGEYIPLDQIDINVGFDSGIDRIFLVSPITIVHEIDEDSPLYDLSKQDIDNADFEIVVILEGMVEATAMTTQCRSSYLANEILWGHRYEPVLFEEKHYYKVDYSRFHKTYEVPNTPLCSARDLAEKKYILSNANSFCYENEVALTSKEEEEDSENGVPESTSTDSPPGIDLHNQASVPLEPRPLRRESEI
MrgX1 ag: human MrgX1 receptor agonism, primary screen; Q96LB2; MrgX1-HEK293 cells, Fluo-4 calcium fluorescence, agonist mode; active compounds read high; B-score at 10 µM; 0.44% of 310,000 active; AID 588627;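 active = calcium response B-score plate-corrected fluorescence ratio at least 3 library SD, with starting fluorescence B-score inside 5 SD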
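System: HEK293 cells stably expressing human MrgX1 receptor; Dosing: test compound in the initial addition of three; Schedule: overnight plating, then 30 min 37 °C plus 30 min room-temperature dye loading; Detection: kinetic calcium dye fluorescence, Fluo-4 NW; Controls: per-plate positive and negative controls for Z′ factor.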
MrgX1 PAM conf: confirmation of human MrgX1 receptor positive allosteric modulators; MrgX1-HEK293, Fluo-4 calcium fluorescence, FDSS; shares compounds with MrgX1 PAM; activation (ratio percentage), % at 10 µM; 13% of 1,200 active; AID 602413;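 active = ratio at least 3 SD above the weak peptide control, stable starting fluorescence, no direct agonism earlier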;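 note: compound followed by low BAM8-22 agonist challenge near EC20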
HEK293 Ca flux: activity in parental HEK293 cells lacking MrgX1. Fluo-4 calcium fluorescence, FDSS. AID 624111. fluorescence ratio F(max-min)/F0 at 10 µM. 2% of 4,000 active. shares compounds with MrgX1 antag;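 active = duplicate-averaged calcium fluorescence ratio at least three times the standard deviation of buffer wells, a nonspecific response in parental cells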
HEK293 Ca counter: MrgX1 allosteric activator counter-screen hit in parental HEK293 cells; parental HEK293 calcium flux, Fluo-4 fluorescence ratio; active compounds read high; shares compounds with MrgX1 antag; 0.4% of 4,000 active; fluorescence ratio F(max-min)/F0 at 10 µM;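 active = calcium fluorescence ratio, averaged over duplicates, at least 3 SD of the buffer-well ratio, meaning a nonspecific response in receptor-free cells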;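 note: untransfected parental HEK293 lacking MrgX1 used as counterscreen for MrgX1 allosteric activators; fluorescence change taken during the second addition on a kinetic imager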
HEK293 Ca cntr2: MrgX1 activator counter-screen hit in parental HEK293 cells | shares compounds with MrgX1 antag | Fluo-4 calcium fluorescence (FDSS); active compounds read high | fluorescence ratio F(max-min)/F0 at 10 µM | 8.7% of 4,000 active | AID 624115;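 active = calcium fluorescence ratio at least three times the spread of buffer wells, meaning a non-specific response in parental cells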
* hit, by the source's call; i = inactive; · = no result shown.

SMILES	RGS4 block	RGS4 act	MrgX1 PAM	MrgX1 antag	Kir21 inh	MrgX1 ag	MrgX1 PAM conf	HEK293 Ca flux	HEK293 Ca counter	HEK293 Ca cntr2
O=C(COc1ccccc1)Nc1ccccc1N1CCN(c2ccccc2)CC1	i	i	13*	i	-1.1	i	i	i	i	i
CCCCn1c(=O)nc2n(-c3ccc(C)cc3)c3ccccc3cc-2c1=O	i	i	i	i	0.82	i	·	·	·	·
CCOC(=O)C1=C(COC(=O)c2cc(Br)c(Br)s2)NC(=O)NC1C (centres undefined)	i	i	9.8*	i	-0.21	i	i	i	i	i
CC(=O)c1c(NC(=O)C(C)C)nc(C)nc1-c1ccccc1	i	i	i	i	1.7	i	·	·	·	·
O=C(CSc1ccc(-c2ccncc2)nn1)N1CCCC1	i	i	13*	i	-1.7	i	i	i	i	i
CC(=O)c1ccc(NC(=O)C(Cc2ccccc2)NC(=O)c2ccco2)cc1 (centres undefined)	i	i	8.9*	i	0.04	i	i	i	i	i
COc1ccc(CNc2ncnc3c2[nH]c2ccccc23)cc1	i	i	i	i	0.9	i	·	·	·	·
Cc1ccc(-n2c(C)cc(C(=O)COC(=O)c3ccc[nH]c3=O)c2C)cc1C	i	i	i	i	-1.5	i	·	·	·	·
Cc1sc2ncnc(N3CCCCC3C)c2c1C (centres undefined)	i	i	12*	i	-1.4	i	6.3%*	i	i	i
C=CCSc1nc2ccccc2c(=O)n1C1CCOC(C)(C)C1 (centres undefined)	i	i	11*	i	1	i	i	i	i	i
Cc1ccc(CCNC(=O)CSCc2ccc(F)cc2)cc1	i	i	i	i	-3.1	i	·	·	·	·
COc1ccc(-c2nc3c(c4nnc(SC(C)C(=O)Nc5ccc(C)cc5)n24)COC(C)(C)C3)cc1 (centres undefined)	i	i	i	i	0.56	i	·	·	·	·
Cc1ccc(C)c(N2CCN(C(=O)c3csc(C)c3C)CC2)c1	i	i	6.9*	i	2.5	i	i	i	i	i
Cc1cc(C)c(NC(=O)CNC(=O)COC(=O)C2CCN(c3ccc(C(F)(F)F)cn3)CC2)c(C)c1	i	i	7*	i	1.7	i	i	i	i	i
O=C(O)c1ccc(-c2ccc(/C=N/Nc3ccc([N+](=O)[O-])cc3)o2)cc1	i	i	i	i	-5.5	i	·	·	·	·
Cc1cc(C)n(C(=O)CNc2ccc(C)c(C)c2)n1	i	i	8.6*	i	1.7	i	i	i	i	i
COc1ccc(-c2cn(-c3ccccc3)nc2CO)cc1	i	i	8.6*	i	-0.15	i	i	i	i	i
COc1cccc(CNc2cnc3ccccc3c2)c1O	i	i	7.1*	i	-2.3	i	i	i	i	i
COc1ccc2oc(C(=O)OCC(=O)Nc3ccc(NC(C)=O)cc3)c(C)c2c1	i	i	i	i	1	i	·	·	·	·
COc1cc(/C=C(/C#N)C(=O)NCc2ccccc2)cc(OC)c1OC	i	i	36*	i	0.12	i	i	i	i	i
O=C(COC(=O)c1cc2ccccc2cc1O)c1ccccc1	i	i	i	i	1.1	i	·	·	·	·
O=C(CCN1CCN(Cc2ccccc2)CC1)Nc1cccc(Br)c1	i	i	i	i	-0.85	i	·	·	·	·
COc1cccc(Nc2ncccc2C(=O)Nc2ccccc2)c1	i	i	7.6*	i	1.3	i	i	i	i	i
C=CCN(CC=C)C(=S)NC(=O)c1ccc(OC)cc1	i	i	i	i	0.12	i	·	·	·	·
CCOC(=O)c1sc(NS(=O)(=O)c2ccc(F)cc2)nc1C	i	i	12*	i	2	i	i	i	i	i
SMILES	RGS4 block	RGS4 act	MrgX1 PAM	MrgX1 antag	Kir21 inh	MrgX1 ag	MrgX1 PAM conf	HEK293 Ca flux	HEK293 Ca counter	HEK293 Ca cntr2
Cc1ccc(C2CC(c3ccccc3)=NN2c2ccccc2)o1 (centres undefined)	i	i	i	i	-1.6	i	·	·	·	·
Cc1ccc(-c2[nH]ncc2C(=O)c2ccc(Br)cc2)c(O)c1	i	i	8.7*	i	-1.5	i	i	i	i	i
COc1ccc(-c2cc(C(=O)N3CCN(S(=O)(=O)c4ccccc4)CC3)[nH]n2)cc1	i	i	i	i	-2	i	·	·	·	·
COCCn1nnnc1C(c1cccc(C(F)(F)F)c1)N1CCN(Cc2ccccc2)CC1 (centres undefined)	i	i	i	i	-0.09	i	·	·	·	·
Cc1[nH]n(-c2ccccc2)c(=S)c1C=NCCCN=Cc1c(C)[nH]n(-c2ccccc2)c1=S	i	i	i	i	0.74	i	·	·	·	·
Cc1c(Nc2nc(C(F)(F)F)nc3ccccc23)c(=O)n(-c2ccccc2)n1C	i	i	i	i	-0.01	i	·	·	·	·
CCNC(=O)OCC12CC3CC(CC(C3)C1)C2	i	i	9.8*	i	-1.8	i	i	i	i	i
Cc1c(Cl)cccc1NC(=O)CC1NCCNC1=O (centres undefined)	i	i	13*	i	-0.15	i	i	i	i	i
CC(C)n1nnnc1SCC(=O)c1ccc2c(c1)OCCO2	i	i	i	i	0.27	i	·	·	·	·
CN1CCc2c(OCC(=O)N3CCC(Cc4ccccc4)CC3)cccc2C1=O	i	i	9.8*	i	-2	i	i	i	i	i
Cc1cccnc1NC(=O)c1sc2ccccc2c1Cl	i	i	i	i	-0.84	i	·	·	·	·
COC(=O)c1[nH]c2ccc(C)cc2c1NC(=O)CN1CCC(C)CC1	i	i	7.8*	i	-2.1	i	i	i	i	i
